Measurements published in ChEMBL document CHEMBL2429728, “Novel Macrocyclic Amidinoureas: Potent Non-Azole Antifungals Active against Wild-Type and Resistant Candida Species” (2013).
Values after ≈ are worked out from the molar mass of the structure shown.

How the values were obtained:
Assay type in all cases: functional
Clavispora lusitaniae [1] = assay: Antifungal activity against Candida lusitaniae ATCC 200951 after 24 hrs by visually and spectrophotometric analysis
In short: (§1)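 Read-out is MIC90 in μg/mL, scored at 24 h both by eye and spectrophotometrically. The panel is Candida isolates that earlier reports describe as amphotericin B-resistant, with amphotericin B run alongside as the reference drug.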

Candida albicans [2] = assay: Antifungal activity against Candida albicans ATCC 200955 after 24 hrs by visually and spectrophotometric analysis; details: ATCC 200955, 24 h
In short: (§2)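 Endpoint is MIC90, in μg/mL, read at 24 h by both visual inspection and spectrophotometry.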

Nakaseomyces glabratus [3] = assay: Antifungal activity against fluconazole-resistant Candida glabrata DSY2254 increase expressing of CgCDR1 and CgCDR2 genes after 24 hrs by visually and spectrophotometric analysis; details: DSY2254, 24 h; in short: as §2
Candida albicans [4] = assay: Antifungal activity against fluconazole-resistant Candida albicans DSY735 expressing high level of CDR1 and CDR2 genes after 24 hrs by visually and spectrophotometric analysis; details: DSY735, 24 h; in short: as §2
Nakaseomyces glabratus [5] = assay: Antifungal activity against fluconazole-resistant Candida glabrata DSY756 increase expressing of CgCDR1, CgCDR2, and CgSNQ2 genes after 24 hrs by visually and spectrophotometric analysis; details: DSY756, 24 h; in short: as §2
Clavispora lusitaniae [6] = assay: Antifungal activity against Candida lusitaniae ATCC 60247 after 24 hrs by visually and spectrophotometric analysis; details: ATCC 60247, 24 h; in short: as §1
Candida albicans [7] = assay: Antifungal activity against fluconazole-resistant Candida albicans DSY292 harboring ERG11 gene mutant and increase expressing of MDR1 gene after 24 hrs by visually and spectrophotometric analysis; details: DSY292, 24 h; in short: as §2
Candida albicans [8] = assay: Antifungal activity against fluconazole-resistant Candida albicans DSY348 harboring ERG11 gene mutant and increase expressing of CDR1 and CDR2 genes after 24 hrs by visually and spectrophotometric analysis; details: DSY348, 24 h; in short: as §2
Candida albicans [9] = assay: Antifungal activity against fluconazole-resistant Candida albicans DSY289 harboring ERG11 gene mutant and increase expressing of CDR1 and CDR2 genes after 24 hrs by visually and spectrophotometric analysis; details: DSY289, 24 h; in short: as §2
Candida albicans [10] = assay: Antifungal activity against fluconazole-resistant Candida albicans DSY284 harboring ERG11 gene mutant and increase expressing of CDR1 and CDR2 genes after 24 hrs by visually and spectrophotometric analysis; details: DSY284, 24 h; in short: as §2
Candida albicans [11] = assay: Antifungal activity against fluconazole-resistant Candida albicans DSY296 harboring ERG11 gene mutant and increase expressing of CDR1 and CDR2 genes after 24 hrs by visually and spectrophotometric analysis; details: DSY296, 24 h; in short: as §2
Clavispora lusitaniae [12] = assay: Antifungal activity against Candida lusitaniae ATCC 200950 after 24 hrs by visually and spectrophotometric analysis; details: ATCC 200950, 24 h; in short: as §1
Candida tropicalis [13] = assay: Antifungal activity against Candida tropicalis ATCC 200956 after 24 hrs by visually and spectrophotometric analysis; details: ATCC 200956, 24 h; in short: as §1
Clavispora lusitaniae [14] = assay: Antifungal activity against Candida lusitaniae ATCC 24348 after 24 hrs by visually and spectrophotometric analysis; details: ATCC 24348, 24 h; in short: as §1
Candida albicans [15] = assay: Antifungal activity against wild type Candida albicans ATCC 60193 after 24 hrs by visually and spectrophotometric analysis; details: ATCC 60193, 24 h
Nakaseomyces glabratus [16] = assay: Antifungal activity against fluconazole-resistant Candida glabrata DSY754 increase expressing of CgCDR1 gene after 24 hrs by visually and spectrophotometric analysis; details: DSY754, 24 h; in short: as §2
Nakaseomyces glabratus [17] = assay: Antifungal activity against fluconazole-resistant Candida glabrata DSY530 increase expressing of CgCDR1 gene after 24 hrs by visually and spectrophotometric analysis; details: DSY530, 24 h; in short: as §2
Candida parapsilosis = assay: Antifungal activity against wild type Candida parapsilosis ATCC 34136 after 24 hrs by visually and spectrophotometric analysis; details: Lodderomyces parapsilosis, ATCC 34136, 24 h
Candida albicans [18] = assay: Antifungal activity against fluconazole-resistant Candida albicans DSY775 harboring ERG11 gene mutant and increase expressing of CDR1 and CDR2 genes after 24 hrs by visually and spectrophotometric analysis; details: DSY775, 24 h; in short: as §2
Nakaseomyces glabratus [19] = assay: Antifungal activity against fluconazole-resistant Candida glabrata DSY2271 increase expressing of CgCDR2 genes after 24 hrs by visually and spectrophotometric analysis; details: DSY2271, 24 h; in short: as §2
Candida albicans [20] = assay: Antifungal activity against fluconazole-resistant Candida albicans DSY751 harboring ERG11 gene mutant and increase expressing of MDR1 gene after 24 hrs by visually and spectrophotometric analysis; details: DSY751, 24 h; in short: as §2
Nakaseomyces glabratus [21] = assay: Antifungal activity against wild type Candida glabrata after 24 hrs by visually and spectrophotometric analysis
Candida tropicalis [22] = assay: Antifungal activity against wild type Candida tropicalis after 24 hrs by visually and spectrophotometric analysis
[23] = system: Meyerozyma guilliermondii; assay: Antifungal activity against wild type Candida guilliermondii after 24 hrs by visually and spectrophotometric analysis
Kluyveromyces marxianus = assay: Antifungal activity against wild type Candida kefyr after 24 hrs by visually and spectrophotometric analysis
Clavispora lusitaniae [24] = assay: Antifungal activity against Candida lusitaniae ATCC 200953 after 24 hrs by visually and spectrophotometric analysis; in short: as §1
Pichia kudriavzevii = assay: Antifungal activity against wild type Candida krusei ATCC 14243 after 24 hrs by visually and spectrophotometric analysis; details: ATCC 14243, 24 h
Clavispora lusitaniae [25] = assay: Antifungal activity against Candida lusitaniae ATCC 200952 after 24 hrs by visually and spectrophotometric analysis; in short: as §1

| SMILES | MIC90 (Clavispora lusitaniae [1]) [µg/mL] | MIC90 (Candida albicans [2]) [µg/mL] | MIC90 (Nakaseomyces glabratus [3]) [µg/mL] | MIC90 (Candida albicans [4]) [µg/mL] | MIC90 (Nakaseomyces glabratus [5]) [µg/mL] | MIC90 (Clavispora lusitaniae [6]) [µg/mL] | MIC90 (Candida albicans [7]) [µg/mL] | MIC90 (Candida albicans [8]) [µg/mL] | MIC90 (Candida albicans [9]) [µg/mL] | MIC90 (Candida albicans [10]) [µg/mL] | MIC90 (Candida albicans [11]) [µg/mL] | MIC90 (Clavispora lusitaniae [12]) [µg/mL] | MIC90 (Candida tropicalis [13]) [µg/mL] | MIC90 (Clavispora lusitaniae [14]) [µg/mL] | MIC90 (Candida albicans [15]) [µg/mL] | MIC90 (Nakaseomyces glabratus [16]) [µg/mL] | MIC90 (Nakaseomyces glabratus [17]) [µg/mL] | MIC90 (Candida parapsilosis) [µg/mL] | MIC90 (Candida albicans [18]) [µg/mL] | MIC90 (Nakaseomyces glabratus [19]) [µg/mL] | also measured |
| --- | --- | --- | --- | --- | --- | --- | --- | --- | --- | --- | --- | --- | --- | --- | --- | --- | --- | --- | --- | --- | --- |
| C/C=C/CNC(=N)NCCCCCCCCN1CCCCOC(=O)CCNC(=N)NC1=O.O=C(O)C(F)(F)F | 4 | 8 | 128 | 8 | 128 | 4 | 16 | 8 | 8 | 16 | 16 | 8 | 16 | 4 | 32 | 64 | 64 | 32 | 16 | 64 | MIC90 (Candida albicans [20]): 16 µg/mL; MIC90 (Nakaseomyces glabratus [21]): 64 µg/mL; MIC90 (Candida tropicalis [22]): 32 µg/mL; MIC90 [23]: 32 µg/mL; MIC90 (Kluyveromyces marxianus): 32 µg/mL; MIC90 (Clavispora lusitaniae [24]): 8 µg/mL; MIC90 (Pichia kudriavzevii): 64 µg/mL; MIC90 (Clavispora lusitaniae [25]): 4 µg/mL |
| N=C(NCCCCCCCCN1CCCCCCCCNC(=N)NC1=O)NCC1CC1.O=C(O)C(F)(F)F | 2 | 1 | 32 | 1 | 16 | 4 | 2 | 2 | 1 | 1 | 2 | 4 | 2 | 2 | 1 | 16 | 16 | 2 | 2 | 16 | MIC90 (Candida albicans [20]): 2 µg/mL; MIC90 (Nakaseomyces glabratus [21]): 16 µg/mL; MIC90 (Candida tropicalis [22]): 0.5 µg/mL; MIC90 [23]: 2 µg/mL; MIC90 (Kluyveromyces marxianus): 4 µg/mL; MIC90 (Clavispora lusitaniae [24]): 2 µg/mL; MIC90 (Pichia kudriavzevii): 4 µg/mL; MIC90 (Clavispora lusitaniae [25]): 1 µg/mL |
| OC(Cn1cncn1)(Cn1cncn1)c1ccc(F)cc1F [FLUCONAZOLE] | – | – | 128 (≈ 418 µM) | 64 (≈ 209 µM) | 128 (≈ 418 µM) | – | 64 (≈ 209 µM) | 32 (≈ 104 µM) | 256 (≈ 836 µM) | 256 (≈ 836 µM) | 128 (≈ 418 µM) | – | – | – | 2 (≈ 6.53 µM) | 64 (≈ 209 µM) | 64 (≈ 209 µM) | 0.5 (≈ 1.63 µM) | 128 (≈ 418 µM) | 64 (≈ 209 µM) | MIC90 (Candida albicans [20]): 256 µg/mL (≈ 836 µM); MIC90 (Nakaseomyces glabratus [21]): 16 µg/mL (≈ 52.2 µM); MIC90 (Candida tropicalis [22]): 2 µg/mL (≈ 6.53 µM); MIC90 [23]: 4 µg/mL (≈ 13.1 µM); MIC90 (Kluyveromyces marxianus): 1 µg/mL (≈ 3.27 µM); MIC90 (Pichia kudriavzevii): 256 µg/mL (≈ 836 µM) |
| C/C=C/CNC(=N)NCCCCCCCCN1CCCCCCCCNC(=N)NC1=O | – | – | – | – | – | – | – | – | – | – | – | – | – | – | – | – | – | – | – | – | MIC50 (Candida albicans [15]): 2.5 µg/mL (≈ 5.74 µM); MIC50 (Candida parapsilosis): 5 µg/mL (≈ 11.5 µM); MIC50 (Nakaseomyces glabratus [21]): 20 µg/mL (≈ 45.9 µM); MIC50 (Candida tropicalis [22]): 1.25 µg/mL (≈ 2.87 µM); MIC50 (Pichia kudriavzevii): 5 µg/mL (≈ 11.5 µM) |
| C/C=C/CNC(=N)NCCCCCCCCN1CCCCCOc2ccccc2CNC(=N)NC1=O.O=C(O)C(F)(F)F | 2 | 1 | 16 | 2 | 8 | 4 | 4 | 2 | 2 | 2 | 4 | 2 | 4 | 2 | 4 | 16 | 8 | 2 | 4 | 8 | MIC90 (Candida albicans [20]): 4 µg/mL; MIC90 (Nakaseomyces glabratus [21]): 8 µg/mL; MIC90 (Candida tropicalis [22]): 2 µg/mL; MIC90 [23]: 2 µg/mL; MIC90 (Kluyveromyces marxianus): 4 µg/mL; MIC90 (Clavispora lusitaniae [24]): 4 µg/mL; MIC90 (Pichia kudriavzevii): 8 µg/mL; MIC90 (Clavispora lusitaniae [25]): 2 µg/mL |
| C=CCNC(=N)NCCCCCCCCN1CCCCCCCCNC(=N)NC1=O.O=C(O)C(F)(F)F | 2 | 1 | 32 | 1 | 16 | 2 | 2 | 1 | 1 | 1 | 2 | 2 | 1 | 1 | 1 | 32 | 16 | 4 | 2 | 32 | MIC90 (Nakaseomyces glabratus [21]): 32 µg/mL; MIC90 (Candida tropicalis [22]): 0.5 µg/mL; MIC90 [23]: 2 µg/mL; MIC90 (Kluyveromyces marxianus): 4 µg/mL; MIC90 (Clavispora lusitaniae [24]): 4 µg/mL; MIC90 (Pichia kudriavzevii): 0.5 µg/mL; MIC90 (Clavispora lusitaniae [25]): 2 µg/mL |
| C[C@@H](c1ncncc1F)[C@](O)(Cn1cncn1)c1ccc(F)cc1F [VORICONAZOLE] | – | – | 2 (≈ 5.73 µM) | 2 (≈ 5.73 µM) | 4 (≈ 11.5 µM) | – | 2 (≈ 5.73 µM) | 0.25 (≈ 0.716 µM) | 8 (≈ 22.9 µM) | 4 (≈ 11.5 µM) | 8 (≈ 22.9 µM) | – | – | – | – | 2 (≈ 5.73 µM) | 0.5 (≈ 1.43 µM) | – | 8 (≈ 22.9 µM) | 0.125 (≈ 0.358 µM) | MIC90 (Candida albicans [20]): 0.25 µg/mL (≈ 0.716 µM) |
| C[C@@H]1[C@H](O)[C@@H](C)/C=C/C=C/C=C/C=C/C=C/C=C/C=C/[C@H](O[C@@H]2O[C@H](C)[C@@H](O)[C@H](N)[C@@H]2O)C[C@@H]2O[C@](O)(C[C@@H](O)C[C@@H](O)[C@H](O)CC[C@@H](O)C[C@@H](O)CC(=O)O[C@H]1C)C[C@H](O)[C@H]2C(=O)O [AMPHOTERICIN B] | 1 (≈ 1.08 µM) | 2 (≈ 2.16 µM) | – | – | – | 0.125 (≈ 0.135 µM) | – | – | – | – | – | 1 (≈ 1.08 µM) | 8 (≈ 8.66 µM) | 0.125 (≈ 0.135 µM) | – | – | – | – | – | – | MIC90 (Clavispora lusitaniae [24]): 1 µg/mL (≈ 1.08 µM); MIC90 (Clavispora lusitaniae [25]): 2 µg/mL (≈ 2.16 µM) |
